The results in this text go back to ChEMBL document CHEMBL1146597, “Synthesis, in vitro affinity, and efficacy of a bis 8-ethynyl-4H-imidazo[1,5a]- [1,4]benzodiazepine analogue, the first bivalent alpha5 subtype selective BzR/GABA(A) antagonist” (J Med Chem, 2003).

Assay [1] is described as follows: In vitro binding affinity for human GABA-A receptor alpha-3-beta-3-gamma-2 subunits expressed in L(tk-) cell membranes. The procedure, abridged:
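Radioligand displacement on Ltk cell membranes expressing human α3β3γ2 receptors, with 1.8 nM [3H]Ro15-1788 as radioligand. Ki is the mean of two determinations that differed by less than 10%.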

For assay [2], the target named is T1, GABA-A receptor; alpha-1/beta-3/gamma-2 (Homo sapiens, UniProt P14867+P18507+P28472).
T1 sequence (P14867 whole entry): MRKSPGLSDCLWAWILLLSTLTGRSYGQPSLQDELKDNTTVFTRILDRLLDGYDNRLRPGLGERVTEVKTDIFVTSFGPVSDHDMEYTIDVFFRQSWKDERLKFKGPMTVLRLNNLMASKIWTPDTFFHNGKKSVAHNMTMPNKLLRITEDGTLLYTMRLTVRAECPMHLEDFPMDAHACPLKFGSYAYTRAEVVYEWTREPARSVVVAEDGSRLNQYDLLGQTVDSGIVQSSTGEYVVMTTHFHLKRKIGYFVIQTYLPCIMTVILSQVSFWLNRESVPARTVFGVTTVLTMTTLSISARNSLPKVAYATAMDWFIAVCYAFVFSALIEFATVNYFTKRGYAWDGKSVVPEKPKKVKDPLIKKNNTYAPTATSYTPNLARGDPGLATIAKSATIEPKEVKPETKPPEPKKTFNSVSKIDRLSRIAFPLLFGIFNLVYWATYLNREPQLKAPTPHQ
T1 sequence (P18507 whole entry): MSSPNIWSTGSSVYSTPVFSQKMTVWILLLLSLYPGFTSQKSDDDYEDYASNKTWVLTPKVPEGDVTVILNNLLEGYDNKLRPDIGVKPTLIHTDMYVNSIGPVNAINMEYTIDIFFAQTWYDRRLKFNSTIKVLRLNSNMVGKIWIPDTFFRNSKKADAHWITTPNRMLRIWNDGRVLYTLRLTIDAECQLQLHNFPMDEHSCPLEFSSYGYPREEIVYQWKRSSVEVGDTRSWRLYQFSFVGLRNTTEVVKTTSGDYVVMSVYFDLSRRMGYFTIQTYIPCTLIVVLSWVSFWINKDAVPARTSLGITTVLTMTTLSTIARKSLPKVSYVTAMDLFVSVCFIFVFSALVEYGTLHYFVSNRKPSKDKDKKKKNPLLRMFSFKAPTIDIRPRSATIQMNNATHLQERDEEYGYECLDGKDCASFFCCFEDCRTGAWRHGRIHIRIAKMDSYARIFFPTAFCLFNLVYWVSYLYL
T1 sequence (P28472 whole entry): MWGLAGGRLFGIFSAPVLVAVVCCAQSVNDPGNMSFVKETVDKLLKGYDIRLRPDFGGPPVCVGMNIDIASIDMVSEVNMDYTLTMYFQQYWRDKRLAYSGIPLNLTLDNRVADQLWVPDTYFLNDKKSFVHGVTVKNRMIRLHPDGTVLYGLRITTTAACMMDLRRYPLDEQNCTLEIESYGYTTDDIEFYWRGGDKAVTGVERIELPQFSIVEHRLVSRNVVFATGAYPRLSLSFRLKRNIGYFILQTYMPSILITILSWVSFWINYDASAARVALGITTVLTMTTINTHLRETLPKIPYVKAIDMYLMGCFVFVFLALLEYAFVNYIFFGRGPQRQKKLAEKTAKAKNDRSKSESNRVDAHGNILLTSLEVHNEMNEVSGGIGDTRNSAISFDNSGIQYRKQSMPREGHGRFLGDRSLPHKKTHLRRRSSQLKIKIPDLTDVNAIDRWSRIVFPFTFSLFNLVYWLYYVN
In words: In vitro binding affinity for human GABA-A receptor alpha-1-beta-3-gamma-2 subunits expressed in L(tk-) cell membranes. The procedure, abridged:
(§1)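 Radioligand displacement on membranes of […] cells expressing human αβ3γ2 receptors, using 1.8 nM [³H]Ro15-1788. Ki taken as the mean of two determinations that differed by less than 10%.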

The target of assay [3] is T2, GABA-A receptor; alpha-5/beta-3/gamma-2 (Homo sapiens, UniProt P18507+P28472+P31644).
T2 sequence (P18507 whole entry): T1 sequence (P18507 whole entry)
T2 sequence (P28472 whole entry): T1 sequence (P28472 whole entry)
T2 sequence (P31644 whole entry): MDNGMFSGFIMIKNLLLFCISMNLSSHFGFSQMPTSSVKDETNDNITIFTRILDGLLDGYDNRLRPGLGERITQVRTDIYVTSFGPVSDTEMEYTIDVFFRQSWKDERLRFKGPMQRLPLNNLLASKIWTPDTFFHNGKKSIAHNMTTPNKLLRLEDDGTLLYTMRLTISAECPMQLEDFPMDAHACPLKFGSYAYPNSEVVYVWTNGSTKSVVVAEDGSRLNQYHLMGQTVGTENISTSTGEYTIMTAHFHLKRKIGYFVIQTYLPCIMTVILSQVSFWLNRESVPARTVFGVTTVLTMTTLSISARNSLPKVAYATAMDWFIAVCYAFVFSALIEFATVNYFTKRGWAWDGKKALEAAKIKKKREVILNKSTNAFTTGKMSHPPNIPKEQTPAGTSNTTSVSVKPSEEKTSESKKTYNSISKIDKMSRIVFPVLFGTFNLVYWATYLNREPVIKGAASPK
The assay can be described thus: In vitro binding affinity for human GABA-A receptor alpha-5-beta-3-gamma-2 subunits expressed in L(tk-) cell membranes. A digest of the protocol:
as §1

The target of assay [4] is GABA-A receptor; alpha-6/beta-3/gamma-2 (Homo sapiens, UniProt P18507+P28472+Q16445). The assay can be described thus: In vitro binding affinity for human GABA-A receptor alpha-6-beta-3-gamma-2 subunits expressed in L(tk-) cell membranes.
Assay [5] deals with GABA A receptor alpha-4/beta-3/gamma-2 (Homo sapiens, UniProt P18507+P28472+P48169). The assay can be described thus: In vitro binding affinity for human GABA-A receptor alpha-4-beta-3-gamma-2 subunits expressed in L(tk-) cell membranes. The procedure, abridged:
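Radioligand displacement on Ltk cell membranes expressing human α4β3γ2 receptors, with 8 nM [3H]Ro15-4513 as radioligand. Ki is the mean of two determinations that differed by less than 10%.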

The target of assay [6] is T3, GABA-A receptor; alpha-2/beta-3/gamma-2 (Homo sapiens, UniProt P18507+P28472+P47869).
T3 sequence (P18507 whole entry): T1 sequence (P18507 whole entry)
T3 sequence (P28472 whole entry): T1 sequence (P28472 whole entry)
T3 sequence (P47869 whole entry): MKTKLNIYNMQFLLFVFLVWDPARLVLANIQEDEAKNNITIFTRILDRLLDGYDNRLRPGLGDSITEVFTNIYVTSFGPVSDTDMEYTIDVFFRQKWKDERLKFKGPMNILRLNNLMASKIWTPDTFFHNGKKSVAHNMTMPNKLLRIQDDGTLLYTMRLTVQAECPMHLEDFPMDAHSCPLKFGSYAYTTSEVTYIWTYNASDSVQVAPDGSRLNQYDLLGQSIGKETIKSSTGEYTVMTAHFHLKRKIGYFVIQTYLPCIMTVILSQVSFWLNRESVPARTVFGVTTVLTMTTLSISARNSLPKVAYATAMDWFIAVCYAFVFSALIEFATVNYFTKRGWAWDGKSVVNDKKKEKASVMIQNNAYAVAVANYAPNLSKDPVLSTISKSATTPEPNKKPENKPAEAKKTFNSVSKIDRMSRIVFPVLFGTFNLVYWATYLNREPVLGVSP
The assay can be described thus: In vitro binding affinity for human GABA-A receptor alpha-2-beta-3-gamma-2 subunits expressed in L(tk-) cell membranes. The procedure, abridged:
as §1

Molecules are shown by their SMILES. pKi: −log10 of the molar value.

Sequence of GABA A receptor alpha-4/beta-3/gamma-2 (P48169 whole entry, one chain of several): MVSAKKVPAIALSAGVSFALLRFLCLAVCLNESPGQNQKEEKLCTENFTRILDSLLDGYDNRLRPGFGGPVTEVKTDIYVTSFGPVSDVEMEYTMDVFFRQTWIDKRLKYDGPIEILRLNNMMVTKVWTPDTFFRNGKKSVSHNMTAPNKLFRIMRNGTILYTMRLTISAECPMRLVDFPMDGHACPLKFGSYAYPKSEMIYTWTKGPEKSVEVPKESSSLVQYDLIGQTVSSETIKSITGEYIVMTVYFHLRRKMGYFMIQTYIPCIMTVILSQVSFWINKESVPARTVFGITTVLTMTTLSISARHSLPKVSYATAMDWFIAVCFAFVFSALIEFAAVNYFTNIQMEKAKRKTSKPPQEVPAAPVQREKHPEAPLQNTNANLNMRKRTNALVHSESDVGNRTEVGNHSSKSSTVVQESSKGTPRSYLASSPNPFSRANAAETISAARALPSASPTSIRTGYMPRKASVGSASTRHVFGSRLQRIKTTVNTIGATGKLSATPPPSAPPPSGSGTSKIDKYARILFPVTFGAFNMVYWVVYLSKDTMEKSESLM
Sequence of GABA-A receptor; alpha-6/beta-3/gamma-2 (Q16445 whole entry, one chain of several): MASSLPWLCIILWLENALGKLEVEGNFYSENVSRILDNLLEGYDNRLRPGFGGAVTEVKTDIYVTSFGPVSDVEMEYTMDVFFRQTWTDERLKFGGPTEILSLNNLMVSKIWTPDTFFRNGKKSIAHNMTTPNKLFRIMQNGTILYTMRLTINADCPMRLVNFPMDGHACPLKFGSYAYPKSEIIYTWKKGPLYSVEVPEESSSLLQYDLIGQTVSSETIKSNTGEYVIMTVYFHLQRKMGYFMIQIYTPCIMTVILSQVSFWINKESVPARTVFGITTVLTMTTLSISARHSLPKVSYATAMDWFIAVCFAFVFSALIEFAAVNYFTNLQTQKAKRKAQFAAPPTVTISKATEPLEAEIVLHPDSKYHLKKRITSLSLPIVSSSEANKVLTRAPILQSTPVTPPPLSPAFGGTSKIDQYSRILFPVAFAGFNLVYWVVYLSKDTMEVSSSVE

`CCOC(=O)c1ncn2c1CN(C)C(=O)c1cc(C#C[Si](C)(C)C)ccc1-2`: the pKi (commonly the Ki on a negative log10 scale, so that one unit is a factor of ten) in assay [1] was 6.70.
For `CCOC(=O)c1ncn2c1CN(C)C(=O)c1cc(N=[N+]=[N-])ccc1-2` [Ro-154513], the values for the negative-log Ki (pKi) in assay [2] and in assay [1] were 7.48 and 7.60, respectively.
Molecule `CCOC(=O)c1ncn2c1[C@@H]1CCCN1C(=O)c1cc(OC)ccc1-2` gave a pKi in assay [1] of 7.61.
In the case of `C#Cc1ccc2c(c1)C(=O)N(C)Cc1c(C(=O)OCCCOC(=O)c3ncn4c3CN(C)C(=O)c3cc(C#C)ccc3-4)ncn1-2`, the pKi in assay [3] is 7.82; in assay [2], less than 6.00; in assay [4] it was less than 5.70; in assay [5], 5.81; in assay [6], less than 6.00; in assay [1], 6.07.
On to `CN1Cc2c(C(=O)OC(C)(C)C)ncn2-c2ccc(C#C[Si](C)(C)C)cc2C1=O`, for which the pKi was 8.11 in assay [5] and 6.59 in assay [1].
In assay [1], `C#Cc1ccc2c(c1)C(=O)N(C)Cc1c(C(=O)OC(C)(C)C)ncn1-2` gave a pKi of 7.73.
Consider `C#Cc1ccc2c(c1)C(=O)N(C)Cc1c(C(=O)OCC)ncn1-2`, for which the negative-log Ki (pKi) in assay [5] was 7.28; in assay [1] it was 7.59.
